# Laboratory results reported in ChEMBL document CHEMBL4837242, “Discovery of Irbesartan Derivatives as BLT2 Agonists by Virtual Screening” (ACS Med Chem Lett, 2021).
# Activity calls are given as the source filed them. No cut-off for these calls is given here.
# Tests used:
# [1] = molecular target: T1, Leukotriene B4 receptor 2 (Homo sapiens, UniProt Q9NPC1); experiment: Agonist activity at human BLT2 overexpressed in CHO-K1 cells assessed as accumulation of inositol monophosphate measured after 90 mins by HTRF assay; assay type: functional, cell-based
# T1 sequence (Q9NPC1 whole entry): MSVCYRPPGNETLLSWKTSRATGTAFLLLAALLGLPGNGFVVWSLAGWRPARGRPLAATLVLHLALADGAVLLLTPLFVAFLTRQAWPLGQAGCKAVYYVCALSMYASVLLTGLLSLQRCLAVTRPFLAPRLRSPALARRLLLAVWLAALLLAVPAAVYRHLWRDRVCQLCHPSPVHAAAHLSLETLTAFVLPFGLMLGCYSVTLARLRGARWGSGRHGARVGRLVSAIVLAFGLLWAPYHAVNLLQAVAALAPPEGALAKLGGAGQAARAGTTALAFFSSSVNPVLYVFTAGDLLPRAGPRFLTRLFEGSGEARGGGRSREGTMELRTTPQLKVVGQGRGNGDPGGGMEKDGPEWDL
# [2] = molecular target: T2, Type-1 angiotensin II receptor (Homo sapiens, UniProt P30556); experiment: Antagonist activity at human AT1 overexpressed in CHO-K1 cells in presence of 10 nM [Val5-angiotensin II measured after 90 mins by HTRF based IP-one assay; assay type: functional, cell-based
# T2 sequence (P30556 whole entry): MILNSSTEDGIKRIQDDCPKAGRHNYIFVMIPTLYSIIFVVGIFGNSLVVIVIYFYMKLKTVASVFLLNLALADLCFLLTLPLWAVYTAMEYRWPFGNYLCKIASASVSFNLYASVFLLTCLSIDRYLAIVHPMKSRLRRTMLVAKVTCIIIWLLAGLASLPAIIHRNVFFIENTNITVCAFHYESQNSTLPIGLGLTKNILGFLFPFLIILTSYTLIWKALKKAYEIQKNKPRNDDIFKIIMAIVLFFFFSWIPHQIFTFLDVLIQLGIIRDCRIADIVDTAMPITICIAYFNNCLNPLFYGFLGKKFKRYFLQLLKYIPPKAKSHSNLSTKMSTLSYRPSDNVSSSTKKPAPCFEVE
# Summary of the method: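 IP-One assay in antagonist mode, [Val⁵]-angiotensin II held constant at 10 nM; IP-1 accumulation read out. IC₅₀ with SEM from at least two runs (n = 2).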
# [3] = molecular target: Leukotriene B4 receptor 1 (Homo sapiens) (UniProt Q15722); experiment: Agonist activity at human BLT1 overexpressed in CHO-K1 cells assessed as accumulation of inositol monophosphate measured after 90 mins by HTRF assay; assay type: functional, cell-based
# Summary of the method: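 IP-One accumulation assay run in agonist mode, read-out inositol monophosphate as a measure of Gq activation; LTB₄ as reference agonist and positive control. EC₅₀ determinations done at least twice (n = 2).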
# HepG2 = experiment: (§1) Cytotoxicity against human HepG2 cells assessed as cell survival rate at 50 uM measured after 3 days by Celltiter-glo assay relative to control; assay type: cell-based; conditions: hepg2, 72 h, 50 µM
# Summary of the method: (§2)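 Hep-G2 cells exposed to 50 μM compound for 3 days; ATP content measured by CellTiter-Glo luminescence as an index of metabolic activity and survival; live rate expressed as percent of DMSO control.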
# [4] = as §1; assay type: cell-based; conditions: HepG2 cells, read-out: Activity; summary of the method: as §2
# HCT-116 [5] = experiment: Induction of cell proliferation in human HCT-116 cells at 0.03 uM measured after 24 hrs by celltiter blue reagent based fluorescent assay; assay type: functional
# Summary of the method: (§3)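 HCT116 seeded at 5 × 10³ cells/well, grown 72 h, then treated 24 h with compound alone or with BLT2 antagonist Ly255283 (1 μM); CellTiterBlue added for the final 4 h, resorufin fluorescence read. Mean ± SEM, n = 3.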
# HCT-116 [6] = experiment: Induction of cell proliferation in human HCT-116 cells at 0.1 to 1 uM measured after 24 hrs by celltiter blue reagent based fluorescent assay; assay type: functional; summary of the method: as §3
# Chain of Leukotriene B4 receptor 1 (Homo sapiens) (Q15722 whole entry): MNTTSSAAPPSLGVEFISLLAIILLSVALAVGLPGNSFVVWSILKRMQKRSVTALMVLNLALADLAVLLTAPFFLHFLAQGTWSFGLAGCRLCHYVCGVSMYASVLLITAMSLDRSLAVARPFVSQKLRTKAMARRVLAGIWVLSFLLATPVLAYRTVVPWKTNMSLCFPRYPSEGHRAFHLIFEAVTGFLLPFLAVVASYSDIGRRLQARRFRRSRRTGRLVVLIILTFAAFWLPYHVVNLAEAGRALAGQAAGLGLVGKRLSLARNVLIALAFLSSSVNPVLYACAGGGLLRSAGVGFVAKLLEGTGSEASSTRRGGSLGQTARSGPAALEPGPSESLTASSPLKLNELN
SMILES,EC50 ([1]; cho-k1),IC50 ([2]; read-out: IC50) [nM],Activity [3],EC50 ([1]; read-out: EC50) [nM],also measured
O=C(O)c1ccccc1-c1ccc(CN2C(=O)C3(CCCC3)N=C2c2ccccc2)cc1,Not Active,> 10000,inactive,–,Activity (HepG2): Non-Toxic
CCOc1nc2cccc(C(=O)O)c2n1Cc1ccc(-c2ccccc2-c2noc(=O)[nH]2)cc1 [AZILSARTAN],Not Active,–,–,–,–
CCCC[C@@H]1N(Cc2ccc(-c3ccccc3-c3nnn[nH]3)cc2)C(=O)[C@@H]2CCCN12,Not Active,1010,inactive,–,"viability at 72 h, 50 µM [4]: 89%"
CCCCC1=NC(C)(c2ccccc2)C(=O)N1Cc1ccc(-c2ccccc2-c2nnn[nH]2)cc1 (stereo not given),–,25,inactive,550,"viability at 72 h, 50 µM [4]: 56%"
CCCC[C@H]1N(Cc2ccc(-c3ccccc3-c3nnn[nH]3)cc2)C(=O)[C@H]2CCCN21,–,10000,inactive,7500,"viability at 72 h, 50 µM [4]: 88%"
CCCCC1=NC(C)(C)C(=O)N1Cc1ccc(-c2ccccc2-c2nnn[nH]2)cc1,–,32,inactive,8140,"viability at 72 h, 50 µM [4]: 56%"
O=C(O)c1ccccc1-c1ccc(CN2C(=O)C3(CCCC3)N=C2Cc2ccccc2)cc1,–,8650,–,–,"viability at 72 h, 50 µM [4]: 79%"
CC(C(=O)O)c1ccc2c(c1)CC(=O)c1ccccc1S2 (stereo not given) [ZALTOPROFEN],Not Active,–,–,–,–
C[C@H](CCC(=O)O)[C@H]1CC[C@H]2[C@@H]3[C@H](O)C[C@@H]4C[C@H](O)CC[C@]4(C)[C@H]3CC[C@]12C [CHENODIOL],Not Active,–,–,–,–
CCCCC1(C2CCCC2)Cc2cc(OCCCC(=O)O)c(Cl)c(Cl)c2C1=O (stereo not given),Not Active,–,–,–,–
O=C(O)Cn1c2c(c3cc(F)ccc31)CN(C(=O)c1cccc3ccccc13)CC2 [SETIPIPRANT],Not Active,–,–,–,–
CCCCC(=O)N(Cc1ccc(-c2ccccc2C(=O)O)cc1)c1ccccc1,–,–,–,–,Activity (HCT-116 [5]): Active
CCCCC1=NC2(CCCCC2)C(=O)N1Cc1ccc(-c2ccccc2C(=O)O)cc1,–,155,inactive,860,–
CCc1cc(C(C)=O)c(O)cc1OCCCCCC(C)(C)c1nn[nH]n1,–,–,–,–,Activity (HCT-116 [6]): inactive
CCCCC1=NC2(CCCC2)C(=O)N1Cc1ccc(-c2ccccc2-c2nnn[nH]2)cc1 [IRBESARTAN],–,–,inactive,410,Activity (HCT-116 [5]): 88%
CCCCC1NC(=O)C2(CCCC2)N1Cc1ccc(-c2ccccc2C(=O)O)cc1 (stereo not given),–,7750,inactive,24200,Activity (HepG2): Non-Toxic
O=C(O)COc1ccc(C(=O)c2cccs2)c(Cl)c1Cl,Not Active,–,–,–,–
CCOc1nc2cccc(C(=O)O)c2n1Cc1ccc(-c2ccccc2-c2nnn[nH]2)cc1,–,–,–,15000,–
CCCCC(=O)N(Cc1ccc(-c2ccccc2-c2nnn[nH]2)cc1)[C@H](C(=O)O)C(C)C,–,–,–,16000,–
CSc1ccc(C(=O)/C=C/c2cc(C)c(OC(C)(C)C(=O)O)c(C)c2)cc1 [ELAFIBRANOR],Not Active,–,–,–,–
CCCCC1=NC(C)(C(C)C)C(=O)N1Cc1ccc(-c2ccccc2-c2nnn[nH]2)cc1 (stereo not given),–,15,inactive,67.6,Activity (HepG2): Non-Toxic; Activity (HCT-116 [5]): Active
CCCCC1NC(C)(C)C(=O)N1Cc1ccc(-c2ccccc2-c2nnn[nH]2)cc1 (stereo not given),–,390,–,–,"viability at 72 h, 50 µM [4]: 77%"
O=C(O)c1ccccc1-c1ccc(CN2C(=O)C3(CCCC3)N=C2CCc2ccccc2)cc1,Not Active,–,inactive,–,IC50 ([2]; cho-k1): Not Active; Activity (HepG2): Non-Toxic
CCCCC1=NC2(CCCC2)C(=O)N1Cc1ccc(-c2ccccc2C(=O)O)cc1,–,190,–,–,–
